# According to PMC6468299 (Nucleic Acids Research, 2019):
# Read-outs that look alike come from different tables or passages of the source. Marks after values point to notes of the source that are not given here.
# Legend:
# [1] = system: SNB-78 (CNS); test: Cytotoxicity, sulforhodamine B assay, SNB-78; format: cell-based, human; settings: for CC50: day 11
# In short: (§1)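 Cells were grown 1 week in glucose- or galactose-containing medium, then seeded in 96-well plates. iCell cardiomyocytes were seeded on gelatin-coated plates and grown 5 days. Test compounds in 1:1 ethanol:water were added at each media change on days 0, 3, 7 and 10 (four doses), at up to 250 μM. Final ethanol was 2.5% at 250 μM and 1% otherwise. Total protein was read by sulforhodamine B on day 11. CC50 was fitted from triplicates.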
# [2] = system: Molt-4 (blood); test: Cytotoxicity, sulforhodamine B assay, Molt-4; format: cell-based, human; settings: day 11
# In short: as §1
# [3] = format: in vivo, Sprague Dawley rats; settings: single 30 mg/kg sc; for amount excreted in bile: rat bile collected over 168 h; for amount excreted in urine: rat urine collected over 168 h
# In short: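 Rats (3 male, 3 female) received a single subcutaneous 30 mg/kg dose of test GalNAc–siRNA. Liver, kidney, heart, plasma, urine and bile were sampled, with urine and bile collected over 168 h. Samples were ACN/water-precipitated, dried and dephosphorylated with calf intestinal alkaline phosphatase (pH 8.0, 37°C, 1 h). 2′-F-nucleosides were quantified by LC-MS/MS against matrix standards ([…]). Values are group means.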
# [4] = system: COLO 205 (intestine); test: Cytotoxicity, sulforhodamine B assay, COLO 205; format: cell-based, human; settings: day 11
# In short: as §1
# [5] = In vitro metabolism of 2′-F-monomers in human liver S9; format: in vitro ADME; settings: 10 μM, human liver S9 1 mg/ml, 37°C, 1 h
# [6] = system: Caki-1 (kidney); test: Cytotoxicity, sulforhodamine B assay, Caki-1; format: cell-based, human; settings: day 11
# In short: as §1
# [7] = system: SkMC (muscle); test: Cytotoxicity, sulforhodamine B assay, SkMC; format: cell-based, human; settings: SkMC, day 11
# In short: as §1
# [8] = system: HepG2 (liver); test: Cytotoxicity, sulforhodamine B assay, HepG2; format: cell-based, human; settings: day 11, four doses
# In short: as §1
# [9] = Cytotoxicity, sulforhodamine B assay, SNB-78; format: cell-based, human; settings: human, SNB-78 cells (CNS), day 11
# In short: as §1
# [10] = Cytotoxicity, sulforhodamine B assay, Molt-4; format: cell-based, human; settings: human, Molt-4 cells (blood), day 11
# In short: as §1
# [11] = Cytotoxicity, sulforhodamine B assay, iCell cardiomyocytes; format: cell-based; settings: human, iCell cardiomyocytes (heart)
# In short: as §1
# [12] = Cytotoxicity, sulforhodamine B assay, COLO 205; format: cell-based, human; settings: human, COLO 205 cells (intestine), day 11
# In short: as §1
# [13] = system: mitochondrial DNA (MT-CO1); test: Mitochondrial DNA quantification by qPCR; format: cell-based, human; settings: across all cell lines, at ≤4 μM, day 11
# In short: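 Cells were treated as in the 11-day, four-dose cytotoxicity protocol in glucose or galactose medium. DNA was then quantified by TaqMan qPCR, with nuclear DNA measured using a succinate dehydrogenase-specific probe.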
# [14] = Cytotoxicity, sulforhodamine B assay, Caki-1; format: cell-based, human; settings: human, Caki-1 cells (kidney), day 11
# In short: as §1
# [15] = Cytotoxicity, sulforhodamine B assay, SkMC; format: cell-based, human; settings: human, SkMC cells (muscle), CC50, SkMC, day 11
# In short: as §1
# [16] = Cytotoxicity, sulforhodamine B assay, HepG2; format: cell-based, human; settings: human, HepG2 cells (liver), day 11, four doses
# In short: as §1
# [17] = system: human cellular polymerases; settings: cited from earlier work
smiles,measurement,setting,value
"Nc1nc2c(ncn2[C@@H]2O[C@H](CO)[C@@H](O)[C@H]2F)c(=O)[nH]1 [2′-F-G, 2′-F-guanosine]",decrease of CC50 in galactose compared to glucose media,[1]; SNB-78,2–10 fold
same,CC50,"[1]; SNB-78, Galactose media",12 µM
same,CC50,"[1]; SNB-78, Glucose media",35 µM
same,CC50,"[2]; Molt-4, Galactose media",12 µM
same,CC50,"[2]; Molt-4, Glucose media",15 µM
same,amount excreted in bile,[3]; ALN-TTRSC02 (ESC),<0.0004* μg
same,amount excreted in bile,[3]; revusiran (STC),0.042 µg
same,% dose excreted in bile,"[3]; rat bile over 168 h, ALN-TTRSC02 (ESC)",<0.0003* % dose
same,Cmax,"[3]; rat heart, ALN-TTRSC02 (ESC)",< 500 nM
same,Cmax,"[3]; rat heart, revusiran (STC)",< 500 nM
same,Cmax,"[3]; rat kidney, ALN-TTRSC02 (ESC)",< 500 nM
same,AUClast,"[3]; rat kidney, revusiran (STC)",150 µM·h
same,Cmax,"[3]; rat kidney, revusiran (STC)",2600 nM
same,t1/2 (elimination half-life),"[3]; rat kidney, revusiran (STC)",46.9 h
same,tmax,"[3]; rat kidney, revusiran (STC)",16 h
same,AUClast,"[3]; rat liver, ALN-TTRSC02 (ESC)",138 µM·h
same,tmax,"[3]; rat liver, ALN-TTRSC02 (ESC)",48 h
same,Cmax,"[3]; rat liver, monomer liberated from ALN-TTRSC02 (ESC)",1700 nM
same,Cmax,"[3]; rat liver, monomer liberated from revusiran (STC)",10800 nM
same,AUClast,"[3]; rat liver, revusiran (STC)",722 µM·h
same,tmax,"[3]; rat liver, revusiran (STC)",36 h
same,Cmax,"[3]; rat plasma, ALN-TTRSC02 (ESC)",< 30 nM
same,Cmax,"[3]; rat plasma, revusiran (STC)",< 30 nM
same,amount excreted in urine,[3]; ALN-TTRSC02 (ESC),<0.003* μg
same,amount excreted in urine,[3]; revusiran (STC),1.3 µg
same,% dose excreted in urine,"[3]; rat urine over 168 h, ALN-TTRSC02 (ESC)",<0.002* % dose
same,CC50,"[4]; COLO 205, Galactose media",22 µM
same,CC50,"[4]; COLO 205, Glucose media",19 µM
same,metabolic fate of 2′-F-nucleoside,[5],stable
same,CC50,"[6]; Caki-1, Galactose media",30 µM
same,CC50,"[6]; Caki-1, Glucose media",32 µM
same,CC50,[7]; Galactose media,110 µM
same,CC50,[7]; Glucose media,127 µM
same,CC50,"[8]; HepG2, Galactose media",112 µM
same,CC50,"[8]; HepG2, Glucose media",115 µM
"Nc1ccn([C@H]2CC[C@@H](CO)O2)c(=O)n1 [ddC, 2′,3′-Dideoxycytidine]",CC50 at 11 days,"[9]; CC50, SNB-78, Galactose media",> 20 µM
same,CC50 at 11 days,"[9]; CC50, SNB-78, Glucose media",> 20 µM
same,CC50 at 11 days,"[10]; CC50, Molt-4, Galactose media",> 20 µM
same,CC50 at 11 days,"[10]; CC50, Molt-4, Glucose media",8.7 µM
same,CC50 at 11 days,[11],> 250 µM
same,CC50 at 11 days,"[12]; CC50, COLO 205, Galactose media",> 20 µM
same,CC50 at 11 days,"[12]; CC50, COLO 205, Glucose media",> 20 µM
same,reduction in mitochondrial DNA synthesis,[13],70–80%
same,CC50 at 11 days,"[14]; CC50, Caki-1, Galactose media",> 20 µM
same,CC50 at 11 days,"[14]; CC50, Caki-1, Glucose media",> 20 µM
same,CC50 at 11 days,[15]; Galactose media,> 20 µM
same,CC50 at 11 days,[15]; Glucose media,> 20 µM
same,CC50 at 11 days,"[16]; CC50, HepG2, Galactose media",> 20 µM
same,CC50 at 11 days,"[16]; CC50, HepG2, Glucose media",> 20 µM
C[C@@]1(F)[C@H](O)[C@@H](COP(=O)(O)OP(=O)(O)OP(=O)(O)O)O[C@H]1n1ccc(=O)[nH]c1=O [triphosphate form of Sofosbuvir],IC50,[17],> 200 µM
